This passage reports Activity, IC50 and hemolysis results from ChEMBL document CHEMBL3352765, “Synthesis and evaluation of the cytotoxic activity of 1,2-furanonaphthoquinones tethered to 1,2,3-1H-triazoles in myeloid and lymphoid leukemia cell lines” (Eur J Med Chem, 2014).

For data set [1], the system named is PBMC. Kind of data set: Cytotoxicity against normal human PBMC assessed as reduction in cell viability at 10 times anti-leukemic IC50 after 48 hrs by Alamar blue assay. Type of data set: cell-based. A digest of the protocol:
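Gradient-isolated donor PBMCs (three donors), 5 × 10⁴/well in RPMI 1640 with 10% inactivated FBS. […] Viability was measured by AlamarBlue with 24 h dye incubation and fluorescence at ex 560/em 590 nm.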
Background: Resazurin is reduced to fluorescent resorufin, in cell work by metabolically active cells.

Data set [2] in a line: Cytotoxicity against human KG1 cells after 48 hrs by Alamar blue assay. It is filed as functional, cell-based. To be noted: KG-1, 48 h. A digest of the protocol: (§1)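 Cells were seeded and exposed to compounds for 48 h in total: K562 at 2.5 × 10⁴/well, KG1 at 5.0 × 10⁴/well. AlamarBlue was added 4 h (K562) or 6 h (KG1) before the end. Fluorescence was read at ex 560/em 590 nm. Triplicate wells at six or seven concentrations. Vehicle controls contained up to 1% DMSO and defined 100% survival. Readout was IC50.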

Data set [3] concerns MOLT-4. The data set can be described thus: Cytotoxicity against human MOLT4 cells after 48 hrs by Alamar blue assay. Type of data set: functional, cell-based. To be noted: MOLT-4, 48 h. A digest of the protocol:
(§2)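 Cells seeded at 2.5 × 10⁴/well and exposed to compounds for 48 h in total. AlamarBlue was added before the end of the 48 h (CCRF-CEM 2 h, MOLT-4 6 h). Resorufin fluorescence was read at ex 560/em 590 nm. Triplicate wells at six or seven concentrations. Controls were cells with medium and up to 1% DMSO. IC50 is the concentration killing 50% of cells.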

For data set [4], the system named is K562. The data set can be described thus: Cytotoxicity against human K562 cells after 48 hrs by Alamar blue assay. It is filed as functional, cell-based. Particulars: K562, 48 h. A digest of the protocol:
as §1

The nature of data set [5]: Induction of hemolysis in lamb blood erythrocytes at 1000 uM incubated for 10 mins by microplate reader method. Particulars: sheep, read-out: Activity; call rule not given here. Type of data set: cell-based, Ovis aries, Erythrocyte. A digest of the protocol:
(§3)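 Fresh lamb erythrocytes were collected by centrifugation at 1500 rpm for 15 min and washed three times in PBS with 10 mM glucose, pH 7.4. They were used at 4 × 10⁸/well in triplicate, with compounds at a final 1000 µM and retests at 200 µM. After centrifugation at 13,000 rpm for 15 min, supernatant absorbance was read at 540 nm. Results are given as % of complete hemolysis from water osmotic shock.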

For data set [6], the system named is CCRF-CEM. Kind of data set: Cytotoxicity against human CCRF-CEM cells after 48 hrs by Alamar blue assay. Type of data set: functional, cell-based. A digest of the protocol: as §2
The nature of data set [7]: Induction of hemolysis in lamb blood erythrocytes at 200 uM incubated for 10 mins by microplate reader method. It is filed as cell-based, Ovis aries. Particulars: sheep, erythrocyte. A digest of the protocol:
as §3

Data set [8] has as its system PBMC. Kind of data set: Cytotoxicity against normal human PBMC assessed as reduction in cell viability after 48 hrs by Alamar blue assay. Type of data set: functional, cell-based. The procedure, abridged: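 PBMCs were isolated from healthy-donor buffy coats by density gradient centrifugation and seeded at 5.0 × 10⁴/well in RPMI 1640 with 10% inactivated FBS. Exposure was 48 h, with AlamarBlue added for the final 24 h. Fluorescence was read at ex 560/em 590 nm. Triplicate wells at six or seven concentrations. IC50 was derived against vehicle controls.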

For data set [9], the system named is PBMC. The data set can be described thus: Cytotoxicity against normal human PBMC assessed as reduction in cell viability at 10 uM after 48 hrs by Alamar blue assay. Type of data set: functional.
Data set [10] can be described thus: Cytotoxicity against human lymphocytes. To be noted: Lymphocyte. Type of data set: cell-based.
Data set [11] has as its system V79. Kind of data set: Cytotoxicity against Chinese hamster V79 cells. To be noted: Cricetulus griseus. Type of data set: cell-based.

Structures can show the parent of a compound that is named as a salt.

In the case of `COc1ccc(-c2cn(C3C4=C(OC3(C)C)c3ccccc3C(=O)C4=O)nn2)cc1` (stereo unspecified), the Activity in [1] was greater than 80%. For the same compound, the IC50 (usually the point on the concentration scale where inhibition reaches its midpoint) in data set [2] is 76200 nM; in data set [3] it was 34500 nM; in data set [4], 9060 nM; in data set [6], 11700 nM. In addition, the hemolysis at 10 min, 1000 µM in data set [5] was less than 5%.
As to `CC1(C)OC2=C(C(=O)C(=O)c3ccccc32)C1n1cc(C2=CCCCC2)nn1` (stereo unspecified), the Activity in data set [1] is on record as greater than 80%. Further, the concentration for half-maximal inhibition (IC50) in [2] was 8410 nM; in data set [3] it was 280 nM; in data set [4] it was 1110 nM; in data set [6] it was 12600 nM. Moreover, the hemolysis at 10 min, 1000 µM in data set [5] is less than 5%.
As to `CC1(C)OC2=C(C(=O)C(=O)c3ccccc32)C1n1cc(C2CCCCC2)nn1` (stereo unspecified), the Activity entry in data set [1] is recorded as “Non-toxic”. Besides, the half-maximal inhibitory concentration (IC50) amounted to 7620 nM in [2], 2130 nM in [3], 3800 nM in data set [4] and 1970 nM in data set [6]. For the same compound, the hemolysis at 10 min, 1000 µM in data set [5] is less than 5%.
With `CCCCCc1ccc(-c2cn(C3C4=C(OC3(C)C)c3ccccc3C(=O)C4=O)nn2)cc1` (stereo unspecified), the figures for the Activity in data set [1] and in [7] were greater than 80% and “Non-toxic”, respectively. Moreover, the concentration for half-maximal inhibition (IC50) in data set [2] came to 3920 nM; in [3], 2620 nM; in data set [4] it was 8030 nM; in data set [6], 13800 nM. For the same compound, the hemolysis at 10 min, 1000 µM in data set [5] is greater than 5%.
With `CCCc1cn(C2C3=C(OC2(C)C)c2ccccc2C(=O)C3=O)nn1` (stereo unspecified), the Activity in data set [1] is recorded as greater than 80%. For the same compound, the IC50 came out at 1550 nM in data set [2], 1470 nM in data set [3], 60900 nM in data set [4] and 3140 nM in data set [6]. For the same compound, the hemolysis at 10 min, 1000 µM in data set [5] was less than 5%.
In the case of `CCCCc1cn(C2C3=C(OC2(C)C)c2ccccc2C(=O)C3=O)nn1` (stereo unspecified), in [1], the Activity is reported as greater than 80%. Besides, the IC50 was 3790 nM in [2], 1920 nM in data set [3], 3780 nM in data set [4] and 3730 nM in data set [6]. Also, the hemolysis at 10 min, 1000 µM in data set [5] is less than 5%.
Turning to `CCCCCc1cn(C2C3=C(OC2(C)C)c2ccccc2C(=O)C3=O)nn1` (stereo unspecified), the Activity in data set [1] is on record as greater than 80%. Also, the IC50 in data set [2] turned out to be 30000 nM; in data set [3], 2280 nM; in data set [4] it was 2680 nM; in data set [6] it was 27600 nM. The hemolysis at 10 min, 1000 µM in data set [5] is less than 5%.
As for `CCCCCCc1cn(C2C3=C(OC2(C)C)c2ccccc2C(=O)C3=O)nn1` (stereo unspecified), the Activity in [1] is reported as greater than 80%. Further, the 50% inhibitory concentration (IC50) in data set [2] stood at 5580 nM; in data set [3] it was 2170 nM; in data set [6], 7300 nM. Also, in data set [5], the hemolysis at 10 min, 1000 µM was less than 5%.
On to `CCC(C)(O)c1cn(C2C3=C(OC2(C)C)c2ccccc2C(=O)C3=O)nn1` (stereo unspecified), for which the Activity entry in [1] is given as “Non-toxic”. Also, the IC50 in data set [2] is 5630 nM; in data set [3], 1980 nM; in data set [4] it was 1390 nM; in data set [6], 3570 nM. The hemolysis at 10 min, 1000 µM in data set [5] is less than 5%.
On to `CC(C)CC(C)(O)c1cn(C2C3=C(OC2(C)C)c2ccccc2C(=O)C3=O)nn1` (stereo unspecified), for which, in [1], the Activity is reported as greater than 80%. The IC50 was found to be 1320 nM in data set [2], 1470 nM in [3], 1910 nM in data set [4] and 1770 nM in data set [6]. Also, the hemolysis at 10 min, 1000 µM in [5] is less than 5%.
In the case of `CC(=O)OCc1cn(C2C3=C(OC2(C)C)c2ccccc2C(=O)C3=O)nn1` (stereo unspecified), in data set [1], the Activity is reported as greater than 80%. Also, the IC50 in data set [2] was found to be 9580 nM; in data set [3], 160 nM; in data set [4], 8350 nM; in data set [6], 310 nM. The hemolysis at 10 min, 1000 µM in [5] is less than 5%.
With `CC1(C)OC2=C(C(=O)C(=O)c3ccccc32)C1n1cc(CCl)nn1` (stereo unspecified), the Activity entry in data set [1] and in data set [7] was “Non-toxic” throughout. In addition, the 50% inhibitory concentration (IC50) turned out to be 980 nM in [2], 480 nM in [3], 1380 nM in data set [4] and 670 nM in data set [6]. For the same compound, the hemolysis at 10 min, 1000 µM in [5] is greater than 5%.
`CC1(C)OC2=C(C(=O)C(=O)c3ccccc32)C1n1cc(CCCCl)nn1` (stereo unspecified): in data set [1], the Activity is reported as greater than 80%. The IC50 in data set [2] was 930 nM; in data set [3] it was 50 nM; in data set [4] it was 2070 nM; in data set [8], greater than 10000 nM; in data set [6], 340 nM. For the same compound, the hemolysis at 10 min, 1000 µM in data set [5] was less than 5%.
`CC1(C)OC2=C(C(=O)C(=O)c3ccccc32)C1n1cc(C2(O)CCCCC2)nn1` (stereo unspecified): the Activity in [1] was greater than 80%. Further, the half-maximal inhibitory concentration (IC50) is 4920 nM in data set [2], 2580 nM in [3], 1530 nM in [4] and 2790 nM in data set [6]. Also, the hemolysis at 10 min, 1000 µM in data set [5] was less than 5%.
In the case of `CC1(C)OC2=C(C(=O)C(=O)c3ccccc32)C1n1cc(-c2ccccc2)nn1` (stereo unspecified), the Activity is recorded as 30% in data set [9] and “Non-toxic” in [1]. In addition, the concentration for half-maximal inhibition (IC50) was found to be 12800 nM in data set [2], 750 nM in data set [3], 14400 nM in data set [4] and 1960 nM in [6]. Moreover, the hemolysis at 10 min, 1000 µM in [5] was less than 5%.
For `CC(C)(O)c1cn(C2C3=C(OC2(C)C)c2ccccc2C(=O)C3=O)nn1` (stereo unspecified), the Activity in [1] was greater than 80%. Also, the IC50 turned out to be 2000 nM in [2], 2160 nM in data set [3], 2430 nM in data set [4] and 1730 nM in [6]. In addition, the hemolysis at 10 min, 1000 µM in data set [5] was less than 5%.
Regarding `CC1(C)OC2=C(C(=O)C(=O)c3ccccc32)C1n1cc(COC2CCCCO2)nn1` (stereo unspecified), in [1], the Activity is greater than 80%. Further, the IC50 in [2] came out at 5630 nM; in data set [3] it was 2040 nM; in [4] it was 1840 nM; in [6], 3160 nM. Further, the hemolysis at 10 min, 1000 µM in data set [5] was less than 5%.
For `CC1(C)OC2=C(C(=O)C(=O)c3ccccc32)C1N=[N+]=[N-]` (stereo unspecified), in data set [1], the Activity is on record as greater than 80%. Also, the IC50 in [2] is 6060 nM; in data set [3], 3640 nM; in [4] it was 1580 nM; in data set [6] it was 3180 nM.
As for `CC1(C)OC2=C(C(=O)C(=O)c3ccccc32)C1n1cc(CO)nn1` (stereo unspecified), the Activity in data set [1] was greater than 80%. In addition, the IC50 is 5330 nM in data set [2], 1350 nM in data set [3], 1580 nM in data set [4] and 1530 nM in data set [6]. For the same compound, in data set [5], the hemolysis at 10 min, 1000 µM is less than 5%.
With `COc1cccc2c1C(=O)c1c(O)c3c(c(O)c1C2=O)C[C@@](O)(C(=O)CO)C[C@@H]3O[C@H]1C[C@H](N)[C@H](O)[C@H](C)O1` [DOXORUBICIN HYDROCHLORIDE], the Activity in data set [1] was greater than 80%. In addition, the IC50 in data set [3] is 70 nM; in data set [6], 150 nM.
For `CC1(C)CC2=C(O1)c1ccccc1C(=O)C2=O` [NOR-BETA-LAPACHONE], the half-maximal inhibitory concentration (IC50) was greater than 22000 nM in [10]; 17200 nM in data set [2]; 13600 nM in [3]; 2280 nM in data set [4]; 13000 nM in [11]; 15200 nM in data set [6]. Further, the Activity in [1] is on record as greater than 80%.
